Test results taken from ChEMBL document CHEMBL1122777, “Effect of tellurium position on the myocardial uptake of radioiodinated 18-iodotellura-17-octadecenoic acid analogues” (1984).

Legend:
Assay type in all cases: functional
Rattus norvegicus [1] = experiment: Liver uptake after 30 min was determined in female Fischer rats after [125I]-labeled compound complexed with bovine serum albumin was injected intravenously
Procedure, shortened: (§1)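 Female Fischer 344 rats (fed ad libitum) under ether anaesthesia received the ¹²⁵I fatty acid in a lateral tail vein. Dose was ~3.8–4.8 μCi per rat (sp act ~125–240 mCi/mmol), given in 0.5 mL 6% bovine albumin (final ethanol 10%) after filtration. Four rats per time point were used. Tissue radioactivity is % injected dose/g, mean with range, calculated against standards of the injected solution.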

Rattus norvegicus [2] = experiment: Kidney uptake after 30 min was determined in female Fischer rats after [125I]-labeled compound complexed with bovine serum albumin was injected intravenously; procedure, shortened: as §1
Rattus norvegicus [3] = experiment: Kidney uptake after 60 min was determined in female Fischer rats after [125I]-labeled compound complexed with bovine serum albumin was injected intravenously; procedure, shortened: as §1
[4] = Ratio of heart to blood uptake after 30 min was determined in female Fischer rats after [125I]-labeled compound complexed with bovine serum albumin was injected intravenously
Procedure, shortened: (§2)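 Female Fischer 344 rats (food and water ad libitum) given the 125I-labelled fatty acid in 6% bovine albumin with 10% final ethanol, filtered, 0.5 mL into a lateral tail vein under ether anaesthesia. Four rats per time point. Tissue activity expressed as % injected dose/g against assayed injectate standards. Mean heart/tissue ratios were calculated from mean %ID/g values.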

[5] = Ratio of heart to liver uptake after 60 min was determined in female Fischer rats after [125I]-labeled compound complexed with bovine serum albumin was injected intravenously; procedure, shortened: as §2
Rattus norvegicus [6] = experiment: Kidney uptake after 2 hr was determined in female Fischer rats after [125I]-labeled compound complexed with bovine serum albumin was injected intravenously; procedure, shortened: as §1
Rattus norvegicus [7] = experiment: Kidney uptake after 5 min was determined in female Fischer rats after [125I]-labeled compound complexed with bovine serum albumin was injected intravenously; procedure, shortened: as §1
Rattus norvegicus [8] = experiment: Thyroid uptake after 30 min was determined in female Fischer rats after [125I]-labeled compound complexed with bovine serum albumin was injected intravenously
Procedure, shortened: (§3)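 Female Fischer 344 rats with free access to food and water. The 125I-labelled fatty acid (~3.8–4.8 μCi; sp act. ~125–240 mCi/mmol) was complexed with 6% bovine serum albumin (10% final ethanol), filtered, and 0.5 mL was injected via a lateral tail vein under ether anaesthesia. Four rats per time point. Values are mean % injected dose/g, calculated against injectate standards. Thyroid weight was taken as 7.5 mg/100 g body weight.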

Rattus norvegicus [9] = experiment: Thyroid uptake after 60 min was determined in female Fischer rats after [125I]-labeled compound complexed with bovine serum albumin was injected intravenously; procedure, shortened: as §3
[10] = Ratio of heart to liver uptake after 120 min was determined in female Fischer rats after [125I]-labeled compound complexed with bovine serum albumin was injected intravenously; procedure, shortened: as §2
Rattus norvegicus [11] = experiment: Lungs uptake after 2 hr was determined in female Fischer rats after [125I]-labeled compound complexed with bovine serum albumin was injected intravenously; procedure, shortened: as §1
Rattus norvegicus [12] = experiment: Heart uptake after 4 hr was determined in female Fischer rats after [125I]-labeled compound complexed with bovine serum albumin was injected intravenously; procedure, shortened: as §1
Rattus norvegicus [13] = experiment: Thyroid uptake after 5 min was determined in female Fischer rats after [125I]-labeled compound complexed with bovine serum albumin was injected intravenously; procedure, shortened: as §3
Rattus norvegicus [14] = experiment: Liver uptake after 3 day was determined in female Fischer rats after [125I]-labeled compound complexed with bovine serum albumin was injected intravenously; procedure, shortened: as §1
Rattus norvegicus [15] = experiment: Kidney uptake after 4 hr was determined in female Fischer rats after [125I]-labeled compound complexed with bovine serum albumin was injected intravenously; procedure, shortened: as §1
Rattus norvegicus [16] = experiment: Heart uptake after 3 day was determined in female Fischer rats after [125I]-labeled compound complexed with bovine serum albumin was injected intravenously; procedure, shortened: as §1
Rattus norvegicus [17] = experiment: Blood uptake after 3 day was determined in female Fischer rats after [125I]-labeled compound complexed with bovine serum albumin was injected intravenously; procedure, shortened: as §1
[18] = Ratio of heart to lungs uptake after 120 min was determined in female Fischer rats after [125I]-labeled compound complexed with bovine serum albumin was injected intravenously; procedure, shortened: as §2
Rattus norvegicus [19] = experiment: Kidney uptake after 1 day was determined in female Fischer rats after [125I]-labeled compound complexed with bovine serum albumin was injected intravenously; procedure, shortened: as §1
Rattus norvegicus [20] = experiment: Thyroid uptake after 3 days was determined in female Fischer rats after [125I]-labeled compound complexed with bovine serum albumin was injected intravenously; procedure, shortened: as §3
Rattus norvegicus [21] = experiment: Kidney uptake after 3 days was determined in female Fischer rats after [125I]-labeled compound complexed with bovine serum albumin was injected intravenously; procedure, shortened: as §1
Rattus norvegicus [22] = experiment: Kidneys uptake after 5 min was determined in female Fischer rats after [125I]-labeled compound complexed with bovine serum albumin was injected intravenously; procedure, shortened: as §1
Rattus norvegicus [23] = experiment: Kidneys uptake after 60 min was determined in female Fischer rats after [125I]-labeled compound complexed with bovine serum albumin was injected intravenously; procedure, shortened: as §1
Rattus norvegicus [24] = experiment: Kidneys uptake after 3 days was determined in female Fischer rats after [125I]-labeled compound complexed with bovine serum albumin was injected intravenously; procedure, shortened: as §1
Rattus norvegicus [25] = experiment: Kidneys uptake after 1 day was determined in female Fischer rats after [125I]-labeled compound complexed with bovine serum albumin was injected intravenously; procedure, shortened: as §1
Rattus norvegicus [26] = experiment: Kidneys uptake after 30 min was determined in female Fischer rats after [125I]-labeled compound complexed with bovine serum albumin was injected intravenously; procedure, shortened: as §1
Rattus norvegicus [27] = experiment: Liver uptake after 3 days was determined in female Fischer rats after [125I]-labeled compound complexed with bovine serum albumin was injected intravenously; procedure, shortened: as §1
Rattus norvegicus [28] = experiment: Heart uptake after 3 days was determined in female Fischer rats after [125I]-labeled compound complexed with bovine serum albumin was injected intravenously; procedure, shortened: as §1
Rattus norvegicus [29] = experiment: Blood uptake after 3 days was determined in female Fischer rats after [125I]-labeled compound complexed with bovine serum albumin was injected intravenously; procedure, shortened: as §1
Rattus norvegicus [30] = experiment: Kidneys uptake after 4 hr was determined in female Fischer rats after [125I]-labeled compound complexed with bovine serum albumin was injected intravenously; procedure, shortened: as §1
Rattus norvegicus [31] = experiment: Kidneys uptake after 2 hr was determined in female Fischer rats after [125I]-labeled compound complexed with bovine serum albumin was injected intravenously; procedure, shortened: as §1

SMILES	Injected dose/g (Rattus norvegicus [1]) [%]	Ratio [4]	Ratio [5]	Injected dose/g (Rattus norvegicus [8]) [%]	Injected dose/g (Rattus norvegicus [9]) [%]	Ratio [10]	Injected dose/g (Rattus norvegicus [11]) [%]	Injected dose/g (Rattus norvegicus [12]) [%]	Injected dose/g (Rattus norvegicus [13]) [%]	Ratio [18]	Injected dose/g (Rattus norvegicus [20]) [%]	further results
O=C(O)CCCCCCC[Te]CCCCCCC/C=C/I	5.69	8	1.06	15	24.8	0.84	1.43	3.51	9.21	2.7	267	Injected dose/g (Rattus norvegicus [2]): 1.38%; Injected dose/g (Rattus norvegicus [3]): 1.52%; Injected dose/g (Rattus norvegicus [6]): 1.27%; Injected dose/g (Rattus norvegicus [7]): 1.58%; Injected dose/g (Rattus norvegicus [14]): 0.64%; Injected dose/g (Rattus norvegicus [15]): 1.19%; Injected dose/g (Rattus norvegicus [16]): 0.28%; Injected dose/g (Rattus norvegicus [17]): 0.21%; Injected dose/g (Rattus norvegicus [19]): 0.59%; Injected dose/g (Rattus norvegicus [21]): 0.22%
O=C(O)CCCCCCCCC[Te]CCCCC/C=C/I	6.49	5	0.7	29	37	1.1	2.02	2.44	29	1.9	227	Injected dose/g (Rattus norvegicus [22]): 2.22%; Injected dose/g (Rattus norvegicus [23]): 1.92%; Injected dose/g (Rattus norvegicus [24]): 0.21%; Injected dose/g (Rattus norvegicus [25]): 0.62%; Injected dose/g (Rattus norvegicus [26]): 1.85%; Injected dose/g (Rattus norvegicus [27]): 0.19%; Injected dose/g (Rattus norvegicus [28]): 0.34%; Injected dose/g (Rattus norvegicus [29]): 0.34%; Injected dose/g (Rattus norvegicus [30]): 1.42%; Injected dose/g (Rattus norvegicus [31]): 1.51%
